We go through two compounds from ChEMBL document CHEMBL1955854, “New retinoid derivatives as back-ups of Adarotene” (Bioorg Med Chem, 2012).

A short description of series [1]: Solubility in water. The class given is physicochemical. As to conditions: buffer.
Series [2] relates to NCI-H460. Nature of the series: Antiproliferative activity against human NCI-H460 cells incubated for 24 hrs drug exposure measured after 48 hrs of recovery by sulforhodamine B assay. The class given is functional, cell-based.
A short description of series [3]: Chemical stability in aqueous buffer containing 5% DMSO and 5% tween 80 at pH 7.4 assessed as compound recovery in anoxic conditions after 24 hrs by UPLC analysis. The series is classed as physicochemical. As to conditions: read-out: Stability. The procedure, abridged:
(§1)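 Stability at 37 °C in aqueous buffer with 5% DMSO and 5% Tween 80 at pH 1.2, 6.8 or 7.4; percent recovery by HPLC/UPLC on BEH C18 column, water+0.1% TFA/acetonitrile gradient from 40% to 95% acetonitrile over 8 min, room temperature.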

Series [4] in a line: Toxicity in iv dosed nude CD1 mouse xenografted with human A431 cells assessed as mortality administered qd 3 times per week for 2 weeks. The class given is organism-based, A-431. Particulars: in vivo. (In general: A xenograft is tissue or cells of one species grown in another, often human tumour cells in immunodeficient mice.)
Series [5] relates to A-431. Nature of the series: Antitumor activity against human A431 cells xenografted in nude CD1 mouse assessed as tumor volume inhibition at 10 mg/kg, iv administered qd 3 times per week for 2 weeks relative to control. The series is classed as functional. Particulars: A-431, 336 h, read-out: TGI. The procedure, abridged:
(§2)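 CD1 nude mice given s.c. right-flank NCI-H460 (3 × 10⁶) or A431 (5 × 10⁶) cells from culture on day 0; eight mice per group. Dosing began day 3 at ~50 mm³ tumors; vehicle 10% DMSO, 9% HPBCD, 14.4% PEG1000 in water. Diameters taken biweekly by caliper; mice weighed daily, maximum BWL% reported; Mann–Whitney versus vehicle.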

Series [6] is described as follows: Chemical stability in aqueous buffer containing 5% DMSO and 5% tween 80 at pH 6.8 assessed as compound recovery in anoxic conditions after 24 hrs by UPLC analysis. The class given is physicochemical. As to conditions: read-out: Stability. The procedure, abridged: as §1
Series [7] deals with Mus musculus. Nature of the series: Toxicity in nude CD1 mouse xenografted with human A431 cells assessed as body weight loss at 10 mg/kg, iv administered qd 3 times per week for 2 weeks. The class given is organism-based, A-431. As to conditions: in vivo, 336 h. On the set-up: dose 10 mg/kg, route intravenous. The procedure, abridged: as §2
Series [8] relates to A-431. Nature of the series: Antitumor activity against human A431 cells xenografted in nude CD1 mouse assessed as tumor volume inhibition at 37 mg/kg, iv administered qd 3 times per week for 2 weeks relative to control. The series is classed as functional. As to conditions: A-431, 336 h, read-out: TGI. The procedure, abridged: as §2
Series [9] has as its system A-431. Nature of the series: Antiproliferative activity against human A431 cells incubated for 24 hrs drug exposure measured after 48 hrs of recovery by sulforhodamine B assay. The class given is functional, cell-based. For orientation: Sulforhodamine B stains cellular protein and so reports cell mass.
Series [10] is described as follows: Chemical stability in aqueous buffer containing 5% DMSO and 5% tween 80 at pH 7.4 assessed as compound recovery in anoxic conditions after 6 hrs by UPLC analysis. The series is classed as physicochemical. Particulars: read-out: Stability. The procedure, abridged:
as §1

Series [11] deals with Mus musculus. Nature of the series: Toxicity in nude CD1 mouse xenografted with human A431 cells assessed as body weight loss at 37 mg/kg, iv administered qd 3 times per week for 2 weeks. The class given is organism-based, A-431. On the set-up: dose 37 mg/kg, route intravenous. Particulars: in vivo, 336 h. The procedure, abridged: as §2
Series [12] can be described thus: Chemical stability in aqueous buffer containing 5% DMSO and 5% tween 80 at pH 6.8 assessed as compound recovery in anoxic conditions after 6 hrs by UPLC analysis. Particulars: read-out: Stability. The series is classed as physicochemical. The procedure, abridged: as §1
Series [13] deals with Mus musculus. Nature of the series: Toxicity in nude CD1 mouse xenografted with human NCI-H460 NSCLC cells assessed as body weight loss at 18 mg/kg, iv administered qd 3 times per week for 2 weeks. On the set-up: dose 18 mg/kg, route intravenous. The series is classed as organism-based. As to conditions: in vivo, 336 h. The procedure, abridged:
as §2

In series [14] the test system is NCI-H460. Nature of the series: Antitumor activity against human NCI-H460 cells xenografted in nude CD1 mouse assessed as tumor volume inhibition at 18 mg/kg, iv administered qd 3 times per week for 2 weeks relative to control. The series is classed as functional. As to conditions: NCI-H460, 336 h, read-out: TGI. The procedure, abridged: as §2
Series [15] is described as follows: Chemical stability in aqueous buffer containing 5% DMSO and 5% tween 80 at pH 1.2 assessed as compound recovery in anoxic conditions after 3 hrs by UPLC analysis. The series is classed as physicochemical. As to conditions: read-out: Stability. The procedure, abridged: as §1
A short description of series [16]: Chemical stability in aqueous buffer containing 5% DMSO and 5% tween 80 at pH 1.2 assessed as compound recovery in anoxic conditions after 12 hrs by UPLC analysis. The class given is physicochemical. Particulars: pH 1.2, 12 h. The procedure, abridged: as §1
Series [17] relates to A-431. Nature of the series: Antitumor activity against human A431 cells xenografted in nude CD1 mouse assessed as tumor volume inhibition at 35 mg/kg, po administered qd 3 times per week for 2 weeks relative to control. The class given is functional. As to conditions: A-431, 336 h, read-out: TGI. The procedure, abridged:
(§3)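 A431 epidermoid carcinoma cells (5 × 10⁶) from in vitro culture were injected s.c. into the right flank of CD1 nude mice on day 0, with 8 mice per group. Dosing began on day 3, at tumors of about 50 mm³, on a qdx3/wx2w schedule. Vehicle was 10% DMSO, 9% HPBCD and 14.4% PEG1000 in water. Tumor diameters were measured twice weekly by caliper, and TVI% was taken versus the vehicle group (Mann–Whitney).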

The subject of series [18] is A-431. Nature of the series: Antitumor activity against human A431 cells xenografted in nude CD1 mouse assessed as tumor volume inhibition at 35 mg/kg, ip administered qd 3 times per week for 2 weeks relative to control. The series is classed as functional. Particulars: A-431, ip, 336 h, route intraperitoneal, read-out: TGI. The procedure, abridged: as §3
Series [19] has as its system Mus musculus. Nature of the series: Toxicity in nude CD1 mouse xenografted with human A431 cells assessed as body weight loss at 35 mg/kg, ip administered qd 3 times per week for 2 weeks. The series is classed as organism-based, A-431. Further details: dose 35 mg/kg, route intraperitoneal. As to conditions: in vivo, 336 h. The procedure, abridged:
(§4)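 CD1 nude mice bore s.c. A431 xenografts (5 × 10⁶ cells, right flank, 8 mice per group). Dosing started on day 3 on a qdx3/wx2w schedule, in vehicle of 10% DMSO, 9% HPBCD and 14.4% PEG1000 in water. Mice were weighed daily, and BWL% = 100 − (mean body weight day x / mean body weight day 1 × 100), with day 1 the first treatment day. The maximum BWL is reported.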

Series [20] deals with Mus musculus. Nature of the series: Toxicity in nude CD1 mouse xenografted with human A431 cells assessed as body weight loss at 35 mg/kg, po administered qd 3 times per week for 2 weeks. The class given is organism-based, A-431. Further details: dose 35 mg/kg, route oral. As to conditions: in vivo, 336 h. The procedure, abridged:
as §4

Usually IC50 stands for the point on the concentration scale where inhibition reaches its midpoint. A lower IC50 goes with greater potency in that assay. As for `O=C(O)/C=C/c1ccc(-c2ccc(OC(=O)CCCN3CCOCC3)c(C34CC5CC(CC(C5)C3)C4)c2)cc1`, the solubility result in series [1] is recorded as “Insoluble”. In addition, the IC50 with NCI-H460 [2] was 220 nM; in the series on A-431 [9], 340 nM. Besides, the remaining at 24 h in series [3] worked out at 88%; in series [6], 90%. Further, the MTD at 336 h in [4] stood at 18 mg/kg. The inhibition in vivo at 10 mg/kg in the series on A-431 [5] came out at 34%. Besides, the figures for the Activity in the series on Mus musculus [7], in the series on Mus musculus [11] and in the series on Mus musculus [13] were 0%, 18% and 10%, respectively. In addition, the inhibition in vivo at 37 mg/kg in the series with A-431 [8] was found to be 59%. The remaining at 6 h in series [10] and in series [12] was 99% each time. In addition, the inhibition in vivo at 18 mg/kg with NCI-H460 [14] was found to be 37%. In addition, the remaining at 3 h in series [15] was over 99%. Moreover, the Stability result in series [16] is “Stable”.
For the compound `Cl.NCCCCNC(=O)Oc1ccc(-c2ccc(/C=C/C(=O)O)cc2)cc1C12CC3CC(CC(C3)C1)C2`, in [1], the solubility entry is “Insoluble”. Also, the half-inhibitory concentration (IC50) in the series on NCI-H460 [2] is 2600 nM; in the series on A-431 [9], 3400 nM. In addition, the remaining at 24 h in series [3] and in series [6] was over 99% throughout. Moreover, the inhibition in vivo at 35 mg/kg was 0% with A-431 [17] and 1% in the series on A-431 [18]. Also, the values for the Activity in the series with Mus musculus [19] and with Mus musculus [20] were 6% and 3%, respectively. Further, the remaining at 3 h in series [15] was over 99%. For the same compound, the Stability entry in [16] is “Stable”.
